Test results published in PubChem BioAssay.
Calls of active or inactive are those of the source.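 Rule for the calls, unless noted: active = visually confirmed hit in the image check and inhibition above 20%; inconclusive = visually confirmed hit but inhibition not above 20%; inactive = no visual hit in the image check.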

Experiments:
[1] = inhibitors of TNFa-induced NFkB p65 translocation, primary screen, imaging, HUVEC, MLSMR starter and 10KST1 sets (AID 438;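 active = inhibition above 20% together with a positive visual image hit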;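 note: compound added about 3h40 before a 20 min TNFalpha stimulation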;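 for inhibition: signal is the nuclear over cytoplasmic p65 intensity ratio per well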); details: HUVEC TNFa-induced p65 nuclear translocation; cell count: measured here: nuclei count (cytotoxicity indicator), at 2.08 µM; inhibition: at 2 µM, stronger effect = higher value, 0% TNFa-plus-vehicle, 100% no-TNFa wells
[2] = inhibitors of mutant huntingtin aggregation, primary screen, imaging, exon1htt(103Q)mCFP cells, high-content imaging (AID 483;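 active = visual image review flags a hit and inhibition of aggregation exceeds 20%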;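 note: compound exposure lasted 3 days before fixation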;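 for nuclei count: percent of the per-plate median nuclei count of sample wells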); details: exon1htt(103Q)mCFP cell line, aggregate imaging, at 2 µM; inhibition of aggregation: stronger effect = higher value; nuclei count: measured here: cell count, toxicity
[3] = inhibitors of E-selectin induction by TNFa, primary screen, imaging, HUVEC, immunofluorescence, MLSMR starter and 10KST1 sets (AID 487); details: HUVEC TNFalpha-induced E-selectin immunofluorescence imaging, at 2 µM; inhibition: stronger effect = higher value; nuclei count: measured here: cell number, toxicity;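 for inhibition: signal is fraction of cell area covered by stained E-selectin grains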;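 for nuclei count: 100% = median nuclei count of all wells on the same plate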
[4] = molecular target: Voltage-gated potassium channel subunit beta-2 (Rattus norvegicus) (UniProt P62483); assay: KvBeta enzyme negative modulators, primary screen, biochemical, NADPH fluorescence (AID 622;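 active = fluorescence slope higher than the sample average by over 3 SD, cut at about -0.22 in these data, passing the limit was not always enough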;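 note: slope of raw intensity against log time taken from 70 to 1610 s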); details: recombinant KvBeta, 4-cyanobenzaldehyde reduction, at 10 µM, stronger effect = higher value
Voltage-gated potassium channel subunit beta-2 (Rattus norvegicus), sequence (P62483 whole entry, looked up): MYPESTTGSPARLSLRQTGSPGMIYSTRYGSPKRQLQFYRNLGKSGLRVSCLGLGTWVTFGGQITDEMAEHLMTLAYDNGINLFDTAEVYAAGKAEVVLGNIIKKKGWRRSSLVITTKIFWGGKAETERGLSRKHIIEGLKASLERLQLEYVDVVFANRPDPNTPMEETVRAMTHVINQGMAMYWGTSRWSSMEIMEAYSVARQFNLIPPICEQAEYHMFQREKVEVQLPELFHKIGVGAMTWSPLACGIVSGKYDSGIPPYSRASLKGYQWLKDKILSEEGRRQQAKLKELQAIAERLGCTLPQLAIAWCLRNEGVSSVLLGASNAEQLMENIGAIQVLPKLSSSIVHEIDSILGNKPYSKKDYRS

[5] = molecular target: Voltage-gated potassium channel subunit beta-2 (Rattus norvegicus) (UniProt P62483); assay: KvBeta positive modulators, primary screen, biochemical, NADPH fluorescence (AID 623;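 active = NADPH fluorescence slope more negative than the mean of all samples by about 3 SD, 99.7% confidence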;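 note: fluorescence intensity change per second fitted from 20 to 320 s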); details: Recombinant KvBeta, NADPH fluorescence decrease slope, 10 min; at 10 µM; stronger effect = lower value
[6] = molecular target: Muscarinic acetylcholine receptor M4 (Homo sapiens) (UniProt P08173); assay: compounds altering M4/GIRK thallium flux, either direction, primary screen, M4 allosteric agonist project, cell-based, HEK293 M4/GIRK, BTC-AM (AID 625;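 active = fluorescence slope after compound addition differing from the mean of all tested samples at 99.7% confidence, mostly higher but some lower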;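 note: thallium influx through GIRK channels coupled to M4 in HEK293 cells with BTC-AM dye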); details: at 10 µM, actives lie on both sides
Muscarinic acetylcholine receptor M4 (Homo sapiens), sequence (P08173 whole entry, looked up): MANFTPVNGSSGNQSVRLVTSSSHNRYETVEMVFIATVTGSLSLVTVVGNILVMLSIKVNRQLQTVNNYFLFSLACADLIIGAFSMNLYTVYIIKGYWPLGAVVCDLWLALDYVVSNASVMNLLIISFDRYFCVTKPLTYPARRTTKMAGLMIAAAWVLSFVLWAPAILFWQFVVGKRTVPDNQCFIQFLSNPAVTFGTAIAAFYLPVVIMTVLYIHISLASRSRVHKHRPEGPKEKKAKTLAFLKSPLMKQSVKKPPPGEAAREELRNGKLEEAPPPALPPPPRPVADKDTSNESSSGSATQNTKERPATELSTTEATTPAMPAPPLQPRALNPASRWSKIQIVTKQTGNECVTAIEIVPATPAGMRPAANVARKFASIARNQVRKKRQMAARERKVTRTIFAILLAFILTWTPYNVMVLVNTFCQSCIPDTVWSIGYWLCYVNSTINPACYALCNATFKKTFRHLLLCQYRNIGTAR
In short: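 Material: M4/GIRK1/GIRK2 stable HEK293 cell line. Medium: pH 7.3 thallium assay buffer. Dosing: single compound concentration, 10 µM final. Schedule: 1 h dye loading, 2 min kinetic read. Measured by: kinetic fluorescence with BTC-AM dye. Read-out: post-addition slope, 15–24 s, of baseline-normalized fluorescence. Benchmarks: carbachol and DMSO controls.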

[7] = inhibitors of Sendai virus-induced IRF3 signaling, primary screen, TLR/RLR signaling modifier project, cell-based, Sendai virus stimulus, luciferase, 10K MLSCN set (AID 602276;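 active = inhibition at or above 50% at 10 µM; inactive = inhibition below 50%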;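 note: firefly luciferase from ISG56 promoter only with Renilla not read in this screen; 0% = Sendai virus plus DMSO and 100% = medium plus DMSO without virus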); details: HEK293 RL24 IRF3 luciferase reporter, at 10 µM, stronger effect = higher value
[8] = inhibitors of poly I:C-induced TLR3 signaling, primary screen, cell-based, poly I:C stimulus, luciferase, 10K MLSCN set (AID 602277;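 active = inhibition of the reporter signal at or above 50%; inactive = inhibition below 50%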); details: HEK293-TLR3 RL24 IRF3 luciferase reporter, at 10 µM, stronger effect = higher value

Row | Compound | cell count [1] | inhibition [1] | inhibition of aggregation [2] | nuclei count [2] [%] | inhibition [3] | nuclei count [3] [%] | fluorescence slope [4] | NADPH fluorescence slope [5] | fluorescence slope [6] | inhibition [7] | inhibition [8]
1 | Cc1cc(C)c2oc(=O)cc(CN3CCOCC3)c2c1 | 647 | 2% (inactive) | 4.4% (inactive) | 87.2 | -10.1% (inactive) | 99.8 | -0.551 (inactive) | 2.5e-06 (inactive) | 0.00519 (inactive) | 15.5% (inactive) | 25.5% (inactive)
2 | C=CCNC(=O)CNS(=O)(=O)c1ccc(F)cc1 | 443 | -2.6% (inactive) | 11.8% (inactive) | 73.9 | 36.9% (inactive) | 88 | -0.592 (inactive) | 1e-05 (inactive) | 0.00626 (inactive) | 19.3% (inactive) | 45.8% (inactive)
3 | O=C(OCCCN1C(=O)c2ccccc2C1=O)c1ccco1 | 643 | -2.2% (inactive) | 17.8% (inactive) | 96.8 | 33.4% (inactive) | 98.5 | -0.482 (inactive) | 4.2e-05 (inactive) | 0.00571 (inactive) | -6.62% (inactive) | -11.6% (inactive)
4 | O=C(OCc1nnc(-c2ccccc2)o1)C1=COCCO1 | 462 | 0% (inactive) | 5.5% (inactive) | 71.7 | -58.4% (inactive) | 110 | -0.432 (inactive) | -1.1e-05 (inactive) | 0.00605 (inactive) | -2.24% (inactive) | -6.55% (inactive)
5 | COc1ccc2c(=O)c3c(=O)n(Cc4ccco4)c(C(C)C)nc3oc2c1 | 436 | -3.9% (inactive) | -10.1% (inactive) | 91.7 | -15.2% (inactive) | 107 | -0.564 (inactive) | -2.1e-05 (inactive) | 0.00474 (inactive) | 4.04% (inactive) | 9.95% (inactive)
6 | N#Cc1c(NC(=O)CSc2nc(N)cc(=O)[nH]2)sc2c1CCCCCC2 | 728 | -14% (inactive) | -2% (inactive) | 115 | -105% (inactive) | 122 | -0.578 (inactive) | -3.4e-05 (inactive) | 0.00398 (inactive) | -11.2% (inactive) | -48.5% (inactive)
7 | COC(=O)CN(c1ccc(F)cc1)S(=O)(=O)c1ccccc1 | 329 | 1.8% (inactive) | -0.2% (inactive) | 86.5 | -92.2% (inactive) | 95.6 | -0.527 (inactive) | -0.000183 (inactive) | 0.00367 (inactive) | 6.05% (inactive) | -8.76% (inactive)
8 | Nc1cc(C(=O)O)ccc1Nc1ccccc1 | 423 | -9.8% (inactive) | 20.7% (inactive) | 86.5 | 15.1% (inactive) | 101 | -0.557 (inactive) | -4.4e-06 (inactive) | 0.0056 (inactive) | -4.17% (inactive) | -19% (inactive)
9 | COc1ccccc1-c1c(C)nn2c(C)c(C(C)=O)cnc12 | 768 | -0.8% (inactive) | 13.5% (inactive) | 97 | 96.7% (active) | 81.4 | -0.611 (inactive) | -3.6e-05 (inactive) | 0.00778 (inactive) | 17.1% (inactive) | 14.2% (inactive)
10 | Cc1nc2ccc(S(=O)(=O)NCC(=O)O)cc2s1 | 423 | 5.2% (inactive) | -3% (inactive) | 110 | -56.1% (inactive) | 118 | -0.45 (inactive) | 4.8e-05 (inactive) | 0.00579 (inactive) | -1.77% (inactive) | 13% (inactive)
11 | CC(=O)c1cccc(NC(=O)N2CCCC2C(=O)NCc2ccc(C)cc2)c1 (centres undefined) | 537 | -4.9% (inactive) | 6.2% (inactive) | 102 | -6.3% (inactive) | 120 | -0.216 (inactive) | -5.5e-06 (inactive) | 0.00664 (inactive) | 14.1% (inactive) | 23.1% (inactive)
12 | O=C(Cn1cnc2c(nnn2-c2ccc(F)cc2)c1=O)NCc1ccco1 | 657 | 9.2% (inactive) | -33.9% (inactive) | 78.6 | -8.8% (inactive) | 122 | -0.596 (inactive) | -4.4e-06 (inactive) | 0.00537 (inactive) | 5.73% (inactive) | 12% (inactive)
13 | Nc1nonc1-c1noc(-c2ccccc2Br)n1 | 384 | -1.6% (inactive) | -6.3% (inactive) | 63 | -23.9% (inactive) | 112 | -0.252 (inactive) | -2.2e-05 (inactive) | 0.00797 (inactive) | 5.89% (inactive) | -26.2% (inactive)
14 | Cc1ccc(NCc2nnc(SCC(=O)N3CCCCC3)n2CC2CCCO2)c(C)c1 (centres undefined) | 484 | 3.6% (inactive) | -7.9% (inactive) | 95.1 | -63.1% (inactive) | 109 | -0.534 (inactive) | -1.9e-05 (inactive) | 0.00508 (inactive) | 20.5% (inactive) | 25.6% (inactive)
